Screening data from PubChem BioAssay.
Hits are enriched below; roughly 1.3% of the tested compounds scored in any of these assays.
LEDGF integ inh – blocks HIV-1 LEDGF/p75-dependent DNA integration; TR-FRET IN-LEDGF/p75 DNA integration, Eu/Cy5; inhibition, % at 3.7 µM; hit rate 0.64% among 370,000; AID 743269;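 active means inhibition above the screen-wide mean plus 3 SD, cut at about 13% in these data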;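 further: signal is the Cy5 over europium emission ratio at 671 and 618 nm; 0% = plate median of compound wells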
NSD2 inh – inhibitors of human histone methyltransferase NSD2. NSD2 peptide methylation, AlphaScreen, 120 min. inhibition, % at 12.5 µM. hit rate 0.54% among 310,000; in the data active means inhibition above about 50%
TDP2 inh – TDP2 (human) inhibition, absorbance primary screen | O95551 | recombinant TDP2, T5PNP hydrolysis, p-nitrophenol absorbance 415 nm | inhibition, % at 12.8 µM | hit rate 0.34% among 370,000;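 active means inhibition above the mean of all tested compounds plus 3 SD, set per campaign, cut at about 25% in these data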;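 further: 0% = DMSO with enzyme and 100% = buffer with substrate but no TDP2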
Target sequence (O95551 whole entry, looked up): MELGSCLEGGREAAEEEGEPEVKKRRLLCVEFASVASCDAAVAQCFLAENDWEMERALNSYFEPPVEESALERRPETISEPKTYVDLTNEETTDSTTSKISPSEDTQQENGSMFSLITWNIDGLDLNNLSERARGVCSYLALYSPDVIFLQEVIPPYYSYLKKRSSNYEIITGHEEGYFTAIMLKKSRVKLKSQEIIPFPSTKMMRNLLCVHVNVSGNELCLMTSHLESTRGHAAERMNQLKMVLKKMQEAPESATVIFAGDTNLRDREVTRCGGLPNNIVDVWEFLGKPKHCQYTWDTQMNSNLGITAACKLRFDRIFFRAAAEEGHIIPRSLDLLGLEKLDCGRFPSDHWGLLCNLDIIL
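System – recombinant human TDP2 · Amount – 120 nM TDP2 per well · Buffer or medium – Mg2+-containing Tris-HCl buffer, pH 7.5 · Reagent – T5PNP substrate, 5 mM · Dosing – 12.8 µM single point, 1% DMSO · Incubation – 2 h at 37 °C · Measured by – epi absorbance · Read-out basis – percent inhibition · Benchmarks – high control without enzyme, low control DMSO plus TDP2 · Repeats – singlicate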
Casp6 inh – caspase-6 (human) enzyme inhibition; P55212; purified caspase-6, Z-VEID-R110 cleavage fluorescence; inhibition, % at 12.5 µM; hit rate 0.53% among 350,000; AID 686996;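 active means mean inhibition across replicates at least about 35%, with every replicate also reaching that limit, limit read from the data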;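 further: 0% = median of neutral control wells and 100% = no fluorescence left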
Target sequence (P55212 24-179 limits assumed): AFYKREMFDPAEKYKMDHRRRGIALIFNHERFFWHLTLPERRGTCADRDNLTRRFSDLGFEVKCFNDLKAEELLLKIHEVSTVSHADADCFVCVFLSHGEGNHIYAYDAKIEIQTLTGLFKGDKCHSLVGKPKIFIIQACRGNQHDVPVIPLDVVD
Target sequence (P55212 194-293 limits assumed): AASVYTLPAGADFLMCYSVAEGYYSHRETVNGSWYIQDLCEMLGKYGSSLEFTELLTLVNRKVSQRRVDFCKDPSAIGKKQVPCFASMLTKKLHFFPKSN
UCH37 DUB inh – inhibitors of human deubiquitinating enzyme UCH37; inhibition, % (concentration not given with the values); AID 588478; purified proteasome/UCH37, Ub-AMC cleavage fluorescence; Q9Y5K5; hit rate 0.33% among 330,000;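 active means mean inhibition over replicate wells above about 20%, limit read from the data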;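 further: 0% = compound-free wells with enzyme and 100% = wells lacking proteasome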
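Material: human UCH37 enzyme supplied as purified proteasome complex. Measure: % inhibition of Ub-AMC cleavage fluorescence. Medium: pH 7.4 Tris-HCl (50 mM) with ovalbumin, ATP-MgCl2, DTT. Times: 30 min preincubation with enzyme, 25 min cleavage at room temperature. Detection: AMC fluorescence intensity at 355/460 nm.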
AlphaScreen art – counter-screen for NSD2 inhibitors: AlphaScreen artifacts; hit rate 9.4% among 1,500; AlphaScreen artifact counterscreen, preloaded methylated H4 peptide; shares compounds with NSD2 inh; AID 1053174; AC35, µM (highest dose often 10 µM), inactives show at the top dose activity change, negative = signal loss; call rule not given here
Starred values were filed as active, the others as inactive; / = no result given.

SMILES	LEDGF integ inh	NSD2 inh	TDP2 inh	Casp6 inh	UCH37 DUB inh	AlphaScreen art
CNC(=O)CN1C(=O)c2cccc3cccc1c23	-2	1	3	/	-6	/
CNCc1ccc(OCc2ccccc2)c(OC)c1	2	53*	7	/	0	-1%
CCc1cc(=O)oc2cc(C)c(CN3CCCCC3)c(O)c12	13	/	9	/	-33	/
Cn1c(=O)[nH]c2nnc(-c3ccc(Cl)c(Cl)c3)nc2c1=O	-2	107*	-8	-4	8	-2%
CNCc1ccccc1OCc1ccccc1F	2	53*	-2	0	6	0%
O=C(Cc1cc(=O)[nH][nH]1)NN=Cc1c(Cl)cccc1Cl	/	/	/	/	1	/
CC(=NNC(N)=O)c1ccc(Cl)s1	/	/	/	/	4	/
CC(C)Sc1nnc([C@H](Cc2c[nH]c3ccccc23)NC(=O)OC(C)(C)C)o1	-1	54*	4	/	3	-7%
COc1cccc(C=Nn2nnnc2N)c1OCC#N	/	/	/	/	-14	/
Cc1nc2ccc(S(=O)(=O)N3CCCCC3)cc2s1	-2	51*	13	2	1	-1%
CCN(CC)CCNC(=O)c1cccc(NC(=O)C(=O)c2cc(Br)ccc2NC(C)=O)c1	-4	57*	8	-13	7	-3%
O=C(CN1CCOCC1)NCCNC(=O)CN1CCOCC1	2	60*	-2	/	3	-4%
O=c1[nH]c(CN2CCCCC2)ccc1O	13	65*	10	22	/	1%
CC(=O)c1c(C)nc(-c2ccc(Cl)cc2)nc1N=CN(C)C	-13	66*	-13	/	17	-1%
Cc1cc(C(=O)COC(=O)c2n[nH]c3ccccc23)c(C)n1C	1	71*	2	/	3	-2%
Cc1cc(=O)n(C)c2ccccc12	6	-8	18	-1	7	/
COc1cc(NC(=O)c2ccco2)c(OC)cc1NC(=O)CCC(=O)Nc1cc(C)ccc1C	-2	/	-15	/	-298	/
Cc1c(Br)c(=O)oc2c(Br)c(O)c(O)cc12	-3	111*	-10	47*	-35	-15%
CNCc1ccccc1Sc1ccc(OC)c(OC)c1	-2	56*	4	/	1	-5%
COc1ccc(-n2c3nc4ccccc4nc3c3c(=N)oc(C)nc32)cc1	2	115*	1	/	6	3%
COCCn1c(N)c(N(Cc2ccccc2)C(=O)c2cc(=O)[nH]c3ccccc23)c(=O)[nH]c1=O	2	93*	3	2	2	-6%
CC(=O)NCCN1C(=O)C2C3c4ccccc4C(c4ccccc43)C2C1=O (configuration not stated)	-4	76*	5	0	6	-4%
Cc1ccc(C)c(-n2nnnc2Sc2nc([N+](=O)[O-])nn2C)c1	-1	0	2	/	2	/
C=CCn1c(NC(=O)c2ccc(Br)o2)c(S(=O)(=O)c2ccccc2)c2nc3ccccc3nc21	1	83*	23	/	-190	0%
Cc1cc(SCC(=O)c2ccc3c(c2)OCO3)nc2ccccc12	1	-5	-6	/	1	/
SMILES	LEDGF integ inh	NSD2 inh	TDP2 inh	Casp6 inh	UCH37 DUB inh	AlphaScreen art
COc1cc(-c2nnc(SCc3cc(=O)oc4cc(O)c(O)cc34)o2)cc(OC)c1OC	78*	83*	1	/	7	0.99µM*
COc1ccccc1N1CCN(S(=O)(=O)CCNC(=O)c2ccc(Br)o2)CC1	-1	76*	8	-2	5	-1%
O=C(Cc1c(Cl)cccc1Cl)NN=Cc1cccnc1	/	/	/	/	-1	/
Cc1nn(-c2ccccc2)c(C)c1C=NNc1nc2ccccc2[nH]1	/	/	/	/	1	/
Oc1cccc(C=NN=Cc2cccc(O)c2O)c1O	/	/	/	/	4	/
Oc1cccc(C=NNc2cc(N3CCCC3)nc(N3CCCC3)n2)c1	/	/	/	/	-1	/
O=C(C(=NN=Cc1ccc(O)c(O)c1O)c1ccccc1)c1ccccc1	/	/	/	/	4	/
COc1ccc(OC)c(/C=C2\SC(=S)N(NS(=O)(=O)c3ccc(C)cc3)C2=O)c1	1	52*	6	0	14	-11%
CC1(C)Cc2sc3c(=O)[nH]c(=S)[nH]c3c2CO1	-3	75*	-1	-4	5	-2%
COCCCC1CCN(C(=O)C2CCC(=O)N(CCc3ccccc3)C2)CC1 (configuration not stated)	-3	-2	3	1	-1	/
CCOC(=O)C1CCCN(C(=O)c2ccc(OC(C)=O)cc2)C1 (configuration not stated)	0	93*	5	/	1	-6%
COC(=O)c1cccc(Cn2c(Cl)c(C=NNc3ccccc3C)sc2=O)c1	/	/	/	/	4	/
O=C(CSc1nc2ccccc2c(=O)n1-c1ccccc1)NN=C/C=C/c1ccccc1[N+](=O)[O-]	/	/	/	/	6	/
COc1cccc(C(=O)NCC(=O)NN=Cc2cccc(OC(=O)c3ccc([N+](=O)[O-])cc3)c2)c1	/	/	/	/	2	/
O=C(O)COc1ccccc1/C=N/Nc1ccc(S(=O)(=O)Nc2ccc(Cl)cc2)cc1[N+](=O)[O-]	-4	50*	-7	24	/	-13%
CCN1C(=O)/C(=C/c2cn(-c3ccccc3)nc2-c2cccnc2)SC1=S	-4	0	-2	-5	5	/
CN1CCN(c2ccc(NC(=O)COc3ccc4ccccc4c3)cc2)CC1	6	125*	12	-7	6	-1%
O=C(Cn1cnc2ccccc21)NN=C/C(Br)=C/c1ccccc1	/	/	/	/	-1	/
Cc1onc(-c2c(Cl)cccc2Cl)c1C(=O)ON=C(C#N)c1c(Cl)cccc1Cl	/	/	/	/	6	/
CCN1C(=O)c2ccccc2S(=O)(=O)c2ccc(C(=O)NC(C)C)cc21	3	52*	-11	3	4	-5%
N#CCC(=O)NN=Cc1cc(-c2ccccc2)n(-c2ccc(Cl)cc2)c1-c1ccccc1	/	/	/	/	-19	/
O=c1c(=Cc2ccc(CNS(=O)(=O)c3ccccc3)o2)sc2n1CCN=2	/	/	/	/	12	/
Cc1c(/C(O)=C2/C(=O)C(=O)N(CCN3CCOCC3)C2c2ccco2)cnn1-c1ccccc1 (configuration not stated)	2	5	13	-1	9	/
N#Cc1c(N=Cc2cc3ccccc3s2)sc2c1CCC2	/	/	/	/	7	/
CCNC(=O)C1CCCN(C(=O)c2ccccc2OC(F)(F)F)CC1 (configuration not stated)	-1	60*	2	-1	/	-3%
COc1ccc2c(c1)Cc1sc(NC(=O)c3cccnc3)nc1-2	-5	52*	-8	35	10	0%
Cc1ccc(Cl)cc1NC(=O)C[n+]1ccc(Cc2ccc([N+](=O)[O-])cc2)cc1	-1	84*	-3	8	8	-10%
CC(=NO)c1cc(Br)c2cccc3c2c1CC3	-2	66*	-6	0	/	-3%
CCC1C(=O)N=C(SCC(=O)Nc2cccc3ccccc23)NC1=O (configuration not stated)	-1	4	3	/	12	/
O=C(c1ccc2c(c1)OCO2)C1CCCN(Cc2ccc3cccc(F)c3n2)C1 (configuration not stated)	2	51*	0	/	2	-5%
